{"source": "ChEMBL document CHEMBL1152452", "about": "“Modifications incorporated in CpG motifs of oligodeoxynucleotides lead to antagonist activity of toll-like receptors 7 and 9” (2009)", "key": {"J774 [1]": {"tested_on": "J774", "assay": "Inhibition of 5'-CTATCTGACGTTCTCTGT-3'-activated NF-kappaB activity in mouse J774 cells at 2.5 ug/ml after 1 hr by EMSA", "type": "cell-based", "how_it_was_run": "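J774 murine macrophages were grown in DMEM with 10% FBS and antibiotics, plated at 5 × 10^6 cells/well, and co-incubated for 1 h with the agonist ODN (0.5 µg/mL) and test ODN (2.5 µg/mL). Nuclear extracts were prepared and NF-κB binding was analysed by EMSA on native polyacrylamide gels with autoradiography.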"}, "J774 [2]": {"tested_on": "J774", "assay": "Activation of NF-kappaB in mouse J774 cells at 2.5 ug/ml after 1 hr by EMSA", "type": "cell-based", "how_it_was_run": "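Murine J774 macrophages in DMEM with 10% FBS and antibiotics, plated at 5×10^6 cells/well. ODNs were given alone or together for 1 h. For inhibition, the agonist ODN at 0.5 μg/mL was co-incubated with the modified ODN at 2.5 μg/mL. Nuclear extracts were resolved by EMSA on native polyacrylamide gels and read by autoradiography.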"}}, "note": "The source made the active and inactive calls. The rule behind the calls is not given here.", "data": [{"smiles": "COC1[C@H](n2cnc3c(N)ncnc32)O[C@H](COP(=O)(S)O[C@H]2C(OC)[C@H](n3cnc4c(=O)[nH]c(N)nc43)O[C@@H]2COP(=O)(S)O[C@H]2C[C@H](n3cc(C)c(=O)[nH]c3=O)O[C@@H]2COP(=O)(S)O[C@H]2C[C@H](n3ccc(N)nc3=O)O[C@@H]2COP(=O)(S)O[C@H]2C[C@H](n3cc(C)c(=O)[nH]c3=O)O[C@@H]2COP(=O)(S)O[C@H]2C[C@H](n3cnc4c(N)ncnc43)O[C@@H]2COP(=O)(S)O[C@H]2C[C@H](n3cc(C)c(=O)[nH]c3=O)O[C@@H]2COP(=O)(S)O[C@H]2C[C@H](n3ccc(N)nc3=O)O[C@@H]2CO)[C@H]1OP(=O)(S)OC[C@H]1O[C@@H](n2ccc(N)nc2=O)C[C@@H]1OP(=O)(S)OC[C@H]1O[C@@H](n2ccc(N)nc2=O)C[C@@H]1OP(=O)(S)OC[C@H]1O[C@@H](n2cc(C)c(=O)[nH]c2=O)C[C@@H]1OP(=O)(S)OC[C@H]1O[C@@H](n2cc(C)c(=O)[nH]c2=O)C[C@@H]1OP(=O)(S)OC[C@H]1O[C@@H](n2ccc(N)nc2=O)C[C@@H]1OP(=O)(S)OC[C@H]1O[C@@H](n2cc(C)c(=O)[nH]c2=O)C[C@@H]1OP(=O)(S)OC[C@H]1O[C@@H](n2ccc(N)nc2=O)C[C@@H]1OP(=O)(S)OC[C@H]1O[C@@H](n2cc(C)c(=O)[nH]c2=O)C[C@@H]1OP(=O)(S)OC[C@H]1O[C@@H](n2cnc3c(=O)[nH]c(N)nc32)C[C@@H]1OP(=O)(S)OC[C@H]1O[C@@H](n2cc(C)c(=O)[nH]c2=O)C[C@@H]1O", "note": "(some centres not stated)", "values": [{"measurement": "Activity", "setting": "J774 [1]", "result": "inactive"}, {"measurement": "Activity", "setting": "J774 [2]", "result": "inactive"}]}]}
